According to ChEMBL document CHEMBL3098013, “Novel pyrazole integrated 1,3,4-oxadiazoles: synthesis, characterization and antimicrobial evaluation” (2014):
In brackets after ≈: the same amount, converted by molar mass.

Key:
Assay type in all cases: functional
Fusarium verticillioides [1] = assay: Antimicrobial activity against Fusarium moniliforme MTCC 156 after 48 hrs by microdilution method; conditions: MTCC 156, 48 h
How it was run: (§1)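 The minimal inhibitory concentration was determined by dilution, alongside minimal bactericidal concentration for bacterial strains and minimal fungicidal concentration for fungal strains. Tests were run in six replicates, and the value is the mean of at least three determinations.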

Fusarium oxysporum [2] = assay: Antimicrobial activity against Fusarium oxysporum MTCC 284 after 48 hrs by microdilution method; conditions: MTCC 284, 48 h; how it was run: as §1
Aspergillus niger [3] = assay: Antimicrobial activity against Aspergillus niger MTCC 281 after 48 hrs by microdilution method; conditions: MTCC 281, 48 h; how it was run: as §1
Aspergillus flavus [4] = assay: Antimicrobial activity against Aspergillus flavus MTCC 873 after 48 hrs by microdilution method; conditions: MTCC 873, 48 h; how it was run: as §1
Klebsiella pneumoniae [5] = assay: Antimicrobial activity against Klebsiella pneumoniae MTCC 3384 after 24 hrs by microdilution method; conditions: MTCC 3384, 24 h; how it was run: as §1
Escherichia coli [6] = assay: Antimicrobial activity against Escherichia coli MTCC 724 after 24 hrs by microdilution method; conditions: MTCC 724, 24 h; how it was run: as §1
Staphylococcus aureus [7] = assay: Antimicrobial activity against Staphylococcus aureus MTCC 96 after 24 hrs by microdilution method; conditions: MTCC 96, 24 h; how it was run: as §1
Bacillus cereus [8] = assay: Antimicrobial activity against Bacillus cereus MTCC 8372 after 24 hrs by microdilution method; conditions: MTCC 8372, 24 h; how it was run: as §1
Fusarium verticillioides [9] = assay: Antimicrobial activity against Fusarium moniliforme MTCC 156 at 100 ug/ml after 48 hrs by disc diffusion method; conditions: MTCC 156, 48 h, read-out: DIZ
How it was run: (§2)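 Agar diffusion read-out is the diameter of the inhibition zone in mm. Each test was run in six replicates and reported as mean ± standard deviation, taken from at least three determinations.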

Fusarium verticillioides [10] = assay: Antimicrobial activity against Fusarium moniliforme MTCC 156 at 50 ug/ml after 48 hrs by disc diffusion method; conditions: MTCC 156, 48 h, read-out: DIZ; how it was run: as §2
Fusarium oxysporum [11] = assay: Antimicrobial activity against Fusarium oxysporum MTCC 284 at 100 ug/ml after 48 hrs by disc diffusion method; conditions: MTCC 284, 48 h, read-out: DIZ; how it was run: as §2
Fusarium oxysporum [12] = assay: Antimicrobial activity against Fusarium oxysporum MTCC 284 at 50 ug/ml after 48 hrs by disc diffusion method; conditions: MTCC 284, 48 h, read-out: DIZ; how it was run: as §2
Aspergillus niger [13] = assay: Antimicrobial activity against Aspergillus niger MTCC 281 at 100 ug/ml after 48 hrs by disc diffusion method; conditions: MTCC 281, 48 h, read-out: DIZ; how it was run: as §2
Aspergillus niger [14] = assay: Antimicrobial activity against Aspergillus niger MTCC 281 at 50 ug/ml after 48 hrs by disc diffusion method; conditions: MTCC 281, 48 h, read-out: DIZ; how it was run: as §2
Aspergillus flavus [15] = assay: Antimicrobial activity against Aspergillus flavus MTCC 873 at 100 ug/ml after 48 hrs by disc diffusion method; conditions: MTCC 873, 48 h, read-out: DIZ; how it was run: as §2
Aspergillus flavus [16] = assay: Antimicrobial activity against Aspergillus flavus MTCC 873 at 50 ug/ml after 48 hrs by disc diffusion method; conditions: MTCC 873, 48 h, read-out: DIZ; how it was run: as §2
Klebsiella pneumoniae [17] = assay: Antimicrobial activity against Klebsiella pneumoniae MTCC 3384 at 100 ug/ml after 24 hrs by disc diffusion method; conditions: MTCC 3384, 24 h, read-out: DIZ; how it was run: as §2
Escherichia coli [18] = assay: Antimicrobial activity against Escherichia coli MTCC 724 at 100 ug/ml after 24 hrs by disc diffusion method; conditions: MTCC 724, 24 h, read-out: DIZ; how it was run: as §2
Klebsiella pneumoniae [19] = assay: Antimicrobial activity against Klebsiella pneumoniae MTCC 3384 at 50 ug/ml after 24 hrs by disc diffusion method; conditions: MTCC 3384, 24 h, read-out: DIZ; how it was run: as §2
Escherichia coli [20] = assay: Antimicrobial activity against Escherichia coli MTCC 724 at 50 ug/ml after 24 hrs by disc diffusion method; conditions: MTCC 724, 24 h, read-out: DIZ; how it was run: as §2
Staphylococcus aureus [21] = assay: Antimicrobial activity against Staphylococcus aureus MTCC 96 at 100 ug/ml after 24 hrs by disc diffusion method; conditions: MTCC 96, 24 h, read-out: DIZ; how it was run: as §2
Staphylococcus aureus [22] = assay: Antimicrobial activity against Staphylococcus aureus MTCC 96 at 50 ug/ml after 24 hrs by disc diffusion method; conditions: MTCC 96, 24 h, read-out: DIZ; how it was run: as §2
Bacillus cereus [23] = assay: Antimicrobial activity against Bacillus cereus MTCC 8372 at 100 ug/ml after 24 hrs by disc diffusion method; conditions: MTCC 8372, 24 h, read-out: DIZ; how it was run: as §2
Bacillus cereus [24] = assay: Antimicrobial activity against Bacillus cereus MTCC 8372 at 50 ug/ml after 24 hrs by disc diffusion method; conditions: MTCC 8372, 24 h, read-out: DIZ; how it was run: as §2

Compound | MFC (Fusarium verticillioides [1]) | MIC (Fusarium verticillioides [1]) | MFC (Fusarium oxysporum [2]) | MIC (Fusarium oxysporum [2]) | MFC (Aspergillus niger [3]) | MIC (Aspergillus niger [3]) | MFC (Aspergillus flavus [4]) | MIC (Aspergillus flavus [4]) | MBC (Klebsiella pneumoniae [5]) | MIC (Klebsiella pneumoniae [5]) | MBC (Escherichia coli [6]) | MIC (Escherichia coli [6]) | MBC (Staphylococcus aureus [7]) | MIC (Staphylococcus aureus [7]) | MBC (Bacillus cereus [8]) | MIC (Bacillus cereus [8]) | zone of inhibition at 100 µg/mL (Fusarium verticillioides [9]) | zone of inhibition at 50 µg/mL (Fusarium verticillioides [10]) | zone of inhibition at 100 µg/mL (Fusarium oxysporum [11]) | zone of inhibition at 50 µg/mL (Fusarium oxysporum [12]) | further results
COc1ccc(-c2nn(-c3ccccc3)c(C)c2-c2nnc(-c3ccccc3)o2)cc1OC | 290 µg/mL (≈ 661 µM) | 55 µg/mL (≈ 125 µM) | 220 µg/mL (≈ 502 µM) | 25 µg/mL (≈ 57 µM) | 275 µg/mL (≈ 627 µM) | 40 µg/mL (≈ 91.2 µM) | 275 µg/mL (≈ 627 µM) | 45 µg/mL (≈ 103 µM) | 250 µg/mL (≈ 570 µM) | 35 µg/mL (≈ 79.8 µM) | 220 µg/mL (≈ 502 µM) | 35 µg/mL (≈ 79.8 µM) | 235 µg/mL (≈ 536 µM) | 40 µg/mL (≈ 91.2 µM) | 230 µg/mL (≈ 525 µM) | 35 µg/mL (≈ 79.8 µM) | 8 mm | 6 mm | 24 mm | 15 mm | zone of inhibition at 100 µg/mL (Aspergillus niger [13]): 11 mm; zone of inhibition at 50 µg/mL (Aspergillus niger [14]): 3 mm; zone of inhibition at 100 µg/mL (Aspergillus flavus [15]): 8 mm; zone of inhibition at 50 µg/mL (Aspergillus flavus [16]): 5 mm; zone of inhibition at 100 µg/mL (Klebsiella pneumoniae [17]): 9 mm; zone of inhibition at 100 µg/mL (Escherichia coli [18]): 20 mm; zone of inhibition at 50 µg/mL (Klebsiella pneumoniae [19]): 6 mm; zone of inhibition at 50 µg/mL (Escherichia coli [20]): 14 mm; zone of inhibition at 100 µg/mL (Staphylococcus aureus [21]): 13 mm; zone of inhibition at 50 µg/mL (Staphylococcus aureus [22]): 6 mm; zone of inhibition at 100 µg/mL (Bacillus cereus [23]): 16 mm; zone of inhibition at 50 µg/mL (Bacillus cereus [24]): 8 mm
COc1cc(-c2nn(-c3ccccc3)c(C)c2-c2nnc(-c3ccccc3)o2)cc(OC)c1OC | 300 µg/mL (≈ 640 µM) | 55 µg/mL (≈ 117 µM) | 290 µg/mL (≈ 619 µM) | 40 µg/mL (≈ 85.4 µM) | 220 µg/mL (≈ 470 µM) | 30 µg/mL (≈ 64 µM) | 275 µg/mL (≈ 587 µM) | 45 µg/mL (≈ 96 µM) | 175 µg/mL (≈ 374 µM) | 25 µg/mL (≈ 53.4 µM) | 170 µg/mL (≈ 363 µM) | 25 µg/mL (≈ 53.4 µM) | 155 µg/mL (≈ 331 µM) | 20 µg/mL (≈ 42.7 µM) | 160 µg/mL (≈ 342 µM) | 20 µg/mL (≈ 42.7 µM) | 10 mm | 5 mm | 10 mm | 8 mm | zone of inhibition at 100 µg/mL (Aspergillus niger [13]): 20 mm; zone of inhibition at 50 µg/mL (Aspergillus niger [14]): 10 mm; zone of inhibition at 100 µg/mL (Aspergillus flavus [15]): 12 mm; zone of inhibition at 50 µg/mL (Aspergillus flavus [16]): 6 mm; zone of inhibition at 100 µg/mL (Klebsiella pneumoniae [17]): 10 mm; zone of inhibition at 100 µg/mL (Escherichia coli [18]): 17 mm; zone of inhibition at 50 µg/mL (Klebsiella pneumoniae [19]): 6 mm; zone of inhibition at 50 µg/mL (Escherichia coli [20]): 12 mm; zone of inhibition at 100 µg/mL (Staphylococcus aureus [21]): 26 mm; zone of inhibition at 50 µg/mL (Staphylococcus aureus [22]): 10 mm; zone of inhibition at 100 µg/mL (Bacillus cereus [23]): 22 mm; zone of inhibition at 50 µg/mL (Bacillus cereus [24]): 11 mm
Cc1c(-c2nnc(-c3ccc([N+](=O)[O-])cc3)o2)c(-c2ccc([N+](=O)[O-])cc2)nn1-c1ccccc1 | 290 µg/mL (≈ 619 µM) | 55 µg/mL (≈ 117 µM) | 280 µg/mL (≈ 598 µM) | 50 µg/mL (≈ 107 µM) | 275 µg/mL (≈ 587 µM) | 45 µg/mL (≈ 96.1 µM) | 275 µg/mL (≈ 587 µM) | 40 µg/mL (≈ 85.4 µM) | 170 µg/mL (≈ 363 µM) | 25 µg/mL (≈ 53.4 µM) | 175 µg/mL (≈ 374 µM) | 25 µg/mL (≈ 53.4 µM) | 155 µg/mL (≈ 331 µM) | 20 µg/mL (≈ 42.7 µM) | 160 µg/mL (≈ 342 µM) | 20 µg/mL (≈ 42.7 µM) | 18 mm | 8 mm | 16 mm | 8 mm | zone of inhibition at 100 µg/mL (Aspergillus niger [13]): 14 mm; zone of inhibition at 50 µg/mL (Aspergillus niger [14]): 6 mm; zone of inhibition at 100 µg/mL (Aspergillus flavus [15]): 11 mm; zone of inhibition at 50 µg/mL (Aspergillus flavus [16]): 8 mm; zone of inhibition at 100 µg/mL (Klebsiella pneumoniae [17]): 16 mm; zone of inhibition at 100 µg/mL (Escherichia coli [18]): 22 mm; zone of inhibition at 50 µg/mL (Klebsiella pneumoniae [19]): 8 mm; zone of inhibition at 50 µg/mL (Escherichia coli [20]): 12 mm; zone of inhibition at 100 µg/mL (Staphylococcus aureus [21]): 20 mm; zone of inhibition at 50 µg/mL (Staphylococcus aureus [22]): 12 mm; zone of inhibition at 100 µg/mL (Bacillus cereus [23]): 22 mm; zone of inhibition at 50 µg/mL (Bacillus cereus [24]): 14 mm
